A short description of data set [1]: Drug distribution in human H1299 cells cytosol incubated for 4 hrs followed cellular conjugation with tetrazine-TAMRA immunofluorescence microscopy. The class given is ADME, subcellular, NCI-H1299. The method, boiled down: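 Live H1299 cells were incubated with the TCO-bearing probe for 4 h, fixed, permeabilised and conjugated with tetrazine-TAMRA. After washing with fresh medium, cells were imaged by microscopy alongside anti-DDR1 immunofluorescence staining.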

The target in data set [2] is T1, Epithelial discoidin domain-containing receptor 1 (Homo sapiens, UniProt Q08345). Kind of data set: Inhibition of human GST-tagged DDR1 (440 to 876 residues) expressed in baculovirus expression system using fluorescein-Poly GAT as substrate incubated for 1 to 2 hrs in presence of ATP by TR-FRET assay.
The test system of another data set is MCF7. As to the kind of experiment: Antiproliferative activity against human MCF7 cells overexpressing cathepsin D assessed as growth inhibition.
The target in data set [3] is T2, Cathepsin D (Homo sapiens, UniProt P07339). Kind of data set: Binding affinity to cathepsin D in human H1299 cells assessed as increase in thermal stability of heavy chain at 10 uM incubated for 2 hrs followed by compound washout twice with PBS buffer to remove excess compound and further heated at 95 degree C for 10 mins by CETSA. The following applies: nci-h1299, 2 h. It counts as ADME, cell-based. The method, boiled down:
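For the cellular thermal shift assay, live H1299 cells were treated with compound or DMSO. The thermal stability of the mature CTSD heavy chain was then compared between the two.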

The test system of a further data set is MDA-MB-231. As to the kind of experiment: Antiproliferative activity against human MDA-MB-231 cells overexpressing cathepsin D assessed as growth inhibition.
Data set [4] concerns the target T2, Cathepsin D. As to the kind of experiment: Inhibition of cathepsin D (unknown origin) at 50 to 200 uM.
The subject of a further data set is SK-BR-3. As to the kind of experiment: Antiproliferative activity against human SKBR3 cells overexpressing cathepsin D assessed as growth inhibition.
Data set [5] concerns the target T1, Epithelial discoidin domain-containing receptor 1. Kind of data set: Binding affinity to DDR1 in TAMRA-N3 conjugated human […] cell lysate assessed as labeling band formation at 1 to 2 uM incubated for 1 to 3 hrs followed irradiation with UV-light at 365 nm for 20 mins by gel fluorescence scanning analysis. An outline of the steps:
(§1)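 Live H1299 cells or H1299 lysate were incubated with the photoaffinity probe for 1–3 h, then irradiated at 365 nm for 20 min. Labelled proteins were clicked to TAMRA-N3, separated by SDS-PAGE and detected by in-gel fluorescence scanning.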

For data set [6] the target is unchanged. Kind of data set: Binding affinity to DDR1 in TAMRA-N3 conjugated human […] cells assessed as fluorescence band formation with molecular weight of 110 kDa at 1 to 2 uM incubated for 2 hrs followed by compound washout to remove excess compound and further irradiated with UV-light at 365 nm for 20 mins by pull down assay.
Data set [7] in a line: Drug localization in cytoplasm of human H1299 cells conjugated with TAMRA-N3 incubated for 2 to 6 hrs followed by compound washout twice with PBS buffer to remove excess compound and further irradiated with UV-light for 20 mins by Hoechst staining based confocal microscopy. It counts as ADME, subcellular. To be noted: nci-h1299. An outline of the steps: (§2)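 H1299 cells were incubated with the probe, with or without excess parent inhibitor, then UV cross-linked. Cells were fixed, permeabilised, clicked to TAMRA-N3 and imaged by confocal microscopy with nuclear staining and DIC. Negative control samples were included.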

A short description of data set [8]: Drug localization in cellular membrane of human H1299 cells conjugated with TAMRA-N3 incubated for 2 to 6 hrs followed by compound washout twice with PBS buffer to remove excess compound and further irradiated with UV-light for 20 mins by Hoechst staining based confocal microscopy. It counts as ADME, cell membranes. To be noted: nci-h1299. The method, boiled down:
as §2

Data set [9] has as its target T1, Epithelial discoidin domain-containing receptor 1. Kind of data set: Binding affinity to DDR1 in TAMRA-N3 conjugated human […] cells assessed as labeling band formation at 1 to 2 uM incubated for 1 to 3 hrs followed irradiation with UV-light at 365 nm for 20 mins by gel fluorescence scanning analysis. The method, boiled down:
as §1

For data set [10], the target named is T2, Cathepsin D. As to the kind of experiment: Binding affinity to cathepsin D in TAMRA-N3 conjugated human […] cells assessed as fluorescence band formation with molecular weight of 30 kDa at 1 to 2 uM incubated for 2 hrs followed by compound washout to remove excess compound and further irradiated with UV-light at 365 nm for 20 mins by pull down assay. The class given is ADME. An outline of the steps: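 Live H1299 cells were labelled with the photoaffinity probe and UV cross-linked. Labelled proteins were pulled down and detected by Western blot; CTSD was probed with an anti-CTSD antibody. The heavy chain of mature CTSD runs at ~33 kDa.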

The target of data set [11] is T2, Cathepsin D. Kind of data set: Binding affinity to cathepsin D in human […] cells assessed as protein labeling at 0.5 to 1 uM pretreated with lysosomal neutralizing agent ammonium chloride for 30 mins followed by compound treatment by pull down based Western blot analysis. The class given is ADME, cell-based. An outline of the steps: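 Live H1299 cells were first treated with 10 mM ammonium chloride for 30 min to neutralise lysosomes. Probe labelling followed, with pull-down and Western blot for CTSD.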
On the technique in general: Immunoblotting shows a protein as a band on a membrane.

Data set [12] addresses T2, Cathepsin D. As to the kind of experiment: Binding affinity to cathepsin D in SILAC labeled human H1299 cells assessed as labeling of heavy chain incubated for 3 hrs in presence of excess parent compound followed by compound washout twice with PBS buffer to remove excess compound and further irradiated with UV-light at 365 nm for 20 mins by LC-MS/MS analysis. To be noted: nci-h1299, 3 h. Details: dose or concentration left out as unconfirmed. The class given is ADME, cell-based. The method, boiled down:
(§3)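 SILAC-labelled H1299 cells were treated with the photoaffinity probe for 2–4 h and then UV-irradiated. Labelled proteomes were clicked to biotin-N3, enriched, digested and analysed by LC-MS/MS. Controls (excess parent inhibitor or DMSO) were run in parallel. Biological triplicates were performed, and hits were filtered by SILAC ratios.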

Data set [13] deals with T3, Catechol O-methyltransferase (Homo sapiens, UniProt P21964).
T3 sequence (P21964 whole entry): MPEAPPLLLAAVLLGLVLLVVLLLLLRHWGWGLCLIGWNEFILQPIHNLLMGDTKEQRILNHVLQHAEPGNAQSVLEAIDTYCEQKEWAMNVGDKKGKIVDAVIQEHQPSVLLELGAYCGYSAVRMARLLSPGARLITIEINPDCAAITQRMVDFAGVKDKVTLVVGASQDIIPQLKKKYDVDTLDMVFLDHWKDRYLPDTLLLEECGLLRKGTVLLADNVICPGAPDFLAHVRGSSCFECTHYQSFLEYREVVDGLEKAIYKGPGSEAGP
As to the kind of experiment: Binding affinity to COMT in SILAC labeled human H1299 cells incubated for 3 hrs followed by compound washout twice with PBS buffer to remove excess compound and further irradiated with UV-light at 365 nm for 20 mins by LC-MS/MS analysis. The following applies: nci-h1299, 3 h. It counts as ADME, cell-based. Details: dose or concentration left out as unconfirmed. An outline of the steps: as §3

Data set [14] deals with T2, Cathepsin D. As to the kind of experiment: Binding affinity to cathepsin D in SILAC labeled human H1299 cells incubated for 3 hrs followed by compound washout twice with PBS buffer to remove excess compound and further irradiated with UV-light at 365 nm for 20 mins by LC-MS/MS analysis. To be noted: nci-h1299, 3 h. On the set-up: dose or concentration left out as unconfirmed. It counts as cell-based. The method, boiled down:
as §3

The target of another data set is Protein GPR107 (Homo sapiens, UniProt Q5VW38). As to the kind of experiment: Binding affinity to GPR107 in SILAC labeled human H1299 cells incubated for 3 hrs followed by compound washout twice with PBS buffer to remove excess compound and further irradiated with UV-light at 365 nm for 20 mins by LC-MS/MS analysis. To be noted: nci-h1299, 3 h. The class given is ADME, cell-based. Details: dose or concentration left out as unconfirmed. An outline of the steps:
as §3

Results on 4 compounds are retold here after ChEMBL document CHEMBL4602713, “Quantitative Proteomics Reveals Cellular Off-Targets of a DDR1 Inhibitor” (ACS Med Chem Lett, 2020).

Active and inactive are the calls of the source. The rule behind the calls is not given here.

T1 sequence (Q08345 whole entry, the tested form may be a part): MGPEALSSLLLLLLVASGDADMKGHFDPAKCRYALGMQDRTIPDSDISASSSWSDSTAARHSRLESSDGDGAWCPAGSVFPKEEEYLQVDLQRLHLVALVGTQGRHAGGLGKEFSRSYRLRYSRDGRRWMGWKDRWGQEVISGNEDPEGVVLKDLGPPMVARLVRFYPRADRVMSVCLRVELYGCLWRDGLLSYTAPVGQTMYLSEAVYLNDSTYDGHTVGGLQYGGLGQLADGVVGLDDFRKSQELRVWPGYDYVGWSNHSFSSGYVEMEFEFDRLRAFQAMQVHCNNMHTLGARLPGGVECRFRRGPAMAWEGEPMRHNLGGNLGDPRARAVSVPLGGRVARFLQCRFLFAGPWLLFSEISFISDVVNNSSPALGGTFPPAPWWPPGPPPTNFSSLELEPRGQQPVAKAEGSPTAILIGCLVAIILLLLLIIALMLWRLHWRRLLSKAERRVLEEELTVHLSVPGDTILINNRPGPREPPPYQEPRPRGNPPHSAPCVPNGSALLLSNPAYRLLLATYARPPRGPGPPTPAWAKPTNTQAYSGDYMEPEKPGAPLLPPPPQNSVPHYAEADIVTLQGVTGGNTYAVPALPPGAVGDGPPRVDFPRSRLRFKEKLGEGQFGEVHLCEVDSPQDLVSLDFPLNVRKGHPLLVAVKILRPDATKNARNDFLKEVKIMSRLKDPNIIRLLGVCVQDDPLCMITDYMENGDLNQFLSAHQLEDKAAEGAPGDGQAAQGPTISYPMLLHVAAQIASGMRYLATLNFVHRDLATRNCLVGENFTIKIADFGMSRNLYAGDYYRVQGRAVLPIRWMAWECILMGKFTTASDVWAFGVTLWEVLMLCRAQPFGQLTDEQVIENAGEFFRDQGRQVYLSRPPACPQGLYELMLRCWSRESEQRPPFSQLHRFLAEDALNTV
T2 sequence (P07339 65-162 limits assumed): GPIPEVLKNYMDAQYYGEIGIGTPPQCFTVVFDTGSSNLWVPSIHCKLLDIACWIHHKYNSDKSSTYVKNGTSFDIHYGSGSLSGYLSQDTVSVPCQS
T2 sequence (P07339 169-412 limits assumed): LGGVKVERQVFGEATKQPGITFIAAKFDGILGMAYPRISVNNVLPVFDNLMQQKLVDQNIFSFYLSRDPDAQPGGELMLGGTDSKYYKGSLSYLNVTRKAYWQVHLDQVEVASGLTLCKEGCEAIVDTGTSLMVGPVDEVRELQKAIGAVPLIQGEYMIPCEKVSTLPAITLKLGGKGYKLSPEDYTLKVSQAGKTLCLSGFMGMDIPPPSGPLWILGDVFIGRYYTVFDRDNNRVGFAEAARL
Sequence of Protein GPR107 (Q5VW38 whole entry): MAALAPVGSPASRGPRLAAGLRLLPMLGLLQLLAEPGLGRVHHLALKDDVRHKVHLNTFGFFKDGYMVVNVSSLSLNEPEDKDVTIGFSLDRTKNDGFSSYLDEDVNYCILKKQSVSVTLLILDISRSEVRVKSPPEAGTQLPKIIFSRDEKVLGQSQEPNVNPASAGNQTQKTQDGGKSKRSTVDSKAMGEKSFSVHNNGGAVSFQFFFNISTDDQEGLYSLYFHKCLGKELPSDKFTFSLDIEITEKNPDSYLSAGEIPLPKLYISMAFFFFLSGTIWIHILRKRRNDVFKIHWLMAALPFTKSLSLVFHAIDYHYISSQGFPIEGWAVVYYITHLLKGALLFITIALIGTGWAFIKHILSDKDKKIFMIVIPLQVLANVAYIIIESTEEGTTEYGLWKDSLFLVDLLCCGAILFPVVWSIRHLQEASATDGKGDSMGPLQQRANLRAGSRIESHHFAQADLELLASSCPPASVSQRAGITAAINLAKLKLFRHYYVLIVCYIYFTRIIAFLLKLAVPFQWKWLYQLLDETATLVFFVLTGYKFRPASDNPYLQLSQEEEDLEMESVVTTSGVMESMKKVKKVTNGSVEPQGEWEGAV

Usually IC50 stands for the midpoint of a concentration-inhibition curve. For `CC1CN(c2cncnc2)Cc2cc(C(=O)Nc3cc(CN4CCN(CCC(=O)NCCCNC(=O)OC5CC/C=C/CCC5)CC4)cc(C(F)(F)F)c3)ccc21` (stereo unspecified), the Drug uptake entry in data set [1] is on record as “Active”. Moreover, the IC50 in data set [2] is 0.397 µM.
As to `CC1CN(c2cncnc2)Cc2cc(C(=O)Nc3cc(CN4CCN(C)CC4)cc(C(F)(F)F)c3)ccc21` (stereo unspecified), the IC50 in the data set with MCF7 came to 3.38 µM; with MDA-MB-231 it was 6.99 µM; in the data set with SK-BR-3, 6.62 µM. Moreover, the result on Cathepsin D [3] was Active. In addition, at Cathepsin D [4], the “inhibition (INH)” value is on record as “Active”.
As for `C#CCCC1(CCN2CCN(Cc3cc(NC(=O)c4ccc5c(c4)CN(c4cncnc4)CC5C)cc(C(F)(F)F)c3)CC2)N=N1` (stereo unspecified), the outcome in [5], in data set [6] and in data set [9] was Active. In addition, the Drug uptake entry in data set [7] and in data set [8] was “Active” in each case. Further, in data set [2], the IC50 was found to be 0.577 µM. Moreover, the result on Cathepsin D [10] was Active.
Turning to `C#CCCC1(CC(=O)N2CCN(Cc3cc(NC(=O)c4ccc5c(c4)CN(c4cncnc4)CC5C)cc(C(F)(F)F)c3)CC2)N=N1` (stereo unspecified), the Activity entry on Cathepsin D [11] is given as “Not Active”; at Cathepsin D [12] it was “Active”; in data set [13], “Active”; on Cathepsin D [14] it was “Active”; at Cathepsin D [10], “Active”; at Protein GPR107, “Active”. Also, the result in [5], in [6] and in data set [9] was Active. For the same compound, the Drug uptake entry in data set [7] and in data set [8] was “Active” in each case. For the same compound, the IC50 in [2] came out at 0.259 µM.
